# Key:
# [1] = tested on: U2OS; assay: Multiplex assay against U2OS; type: toxicity, cell-based; conditions: human
# Procedure, shortened: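 With compound added, live cells were imaged on a CQ1 microscope at 37°C and 5% CO2; staining with Hoechst33342, BioTracker Green Microtubule Cytoskeleton Dye, MitoTracker Red and Annexin V Alexa Fluor 680 had been done at seeding. The CellPathfinder machine-learning gating scheme split cells into Hoechst high-intensity objects or normal cells, normal cells into healthy, pyknosed or fragmented nuclei, and pyknosed cells into mitotic or apoptotic. The tubulin, mitochondrial-mass and membrane-permeability phenotypes are per cents of healthy-nucleus cells.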
# [2] = tested on: U2OS; assay: Incucyte cell viability with U2OS; type: toxicity, cell-based; conditions: human, 10 µM, compound concentration 10 uM; also: filed as whole numbers so only -1 and 0 and 1 occur
# [3] = 12 h, 1 µM, compound concentration 1 uM, replicate 1
# [4] = 12 h, 1 µM, compound concentration 1 uM, replicate 2
# [5] = 12 h, 10 µM, compound concentration 10 uM, replicate 1
# [6] = 12 h, 10 µM, compound concentration 10 uM, replicate 2
# [7] = 24 h, 1 µM, compound concentration 1 uM, replicate 1
# [8] = 24 h, 1 µM, compound concentration 1 uM, replicate 2
# [9] = 24 h, 10 µM, compound concentration 10 uM, replicate 1
# [10] = 24 h, 10 µM, compound concentration 10 uM, replicate 2
# [11] = 48 h, 1 µM, compound concentration 1 uM, replicate 1
# [12] = 48 h, 1 µM, compound concentration 1 uM, replicate 2
# [13] = 48 h, 10 µM, compound concentration 10 uM, replicate 1
# [14] = 48 h, 10 µM, compound concentration 10 uM, replicate 2
smiles,measurement,setting,value
O=C(O)c1ccc2cc(-c3ccc(O)c(C45CC6CC(CC(C6)C4)C5)c3)ccc2c1 [O-DEMETHYLATED ADAPALENE],Population Apoptotic (%),[1]; [3],50%
same,Population Fragmented Nuclei (%),[1]; [3],21%
same,Population Healthy Nuclei (%),[1]; [3],66%
same,Population Hoechst High Intensity Objects (%),[1]; [3],11%
same,Population Membrane Permeable-Phenotype (%),[1]; [3],13%
same,Population Mitochondria Different-Phenotype (%),[1]; [3],12%
same,Population Mitotic Cells (%),[1]; [3],50%
same,Population Normal (%),[1]; [3],88%
same,Population Pyknosed Nuclei (%),[1]; [3],11%
same,Population Tubulin-Different-Phenotype (%),[1]; [3],15%
same,Total Cell Count,[1]; [3],98
same,Population Apoptotic (%),[1]; [4],100%
same,Population Fragmented Nuclei (%),[1]; [4],8%
same,Population Healthy Nuclei (%),[1]; [4],87%
same,Population Hoechst High Intensity Objects (%),[1]; [4],9%
same,Population Membrane Permeable-Phenotype (%),[1]; [4],6%
same,Population Mitochondria Different-Phenotype (%),[1]; [4],16%
same,Population Mitotic Cells (%),[1]; [4],0%
same,Population Normal (%),[1]; [4],90%
same,Population Pyknosed Nuclei (%),[1]; [4],3%
same,Population Tubulin-Different-Phenotype (%),[1]; [4],16%
same,Total Cell Count,[1]; [4],62
same,Population Apoptotic (%),[1]; [5],66%
same,Population Fragmented Nuclei (%),[1]; [5],9%
same,Population Healthy Nuclei (%),[1]; [5],85%
same,Population Hoechst High Intensity Objects (%),[1]; [5],6%
same,Population Membrane Permeable-Phenotype (%),[1]; [5],4%
same,Population Mitochondria Different-Phenotype (%),[1]; [5],15%
same,Population Mitotic Cells (%),[1]; [5],33%
same,Population Normal (%),[1]; [5],93%
same,Population Pyknosed Nuclei (%),[1]; [5],4%
same,Population Tubulin-Different-Phenotype (%),[1]; [5],11%
same,Total Cell Count,[1]; [5],205
same,Population Apoptotic (%),[1]; [6],100%
same,Population Fragmented Nuclei (%),[1]; [6],11%
same,Population Healthy Nuclei (%),[1]; [6],87%
same,Population Hoechst High Intensity Objects (%),[1]; [6],2%
same,Population Membrane Permeable-Phenotype (%),[1]; [6],1%
same,Population Mitochondria Different-Phenotype (%),[1]; [6],16%
same,Population Mitotic Cells (%),[1]; [6],0%
same,Population Normal (%),[1]; [6],97%
same,Population Pyknosed Nuclei (%),[1]; [6],1%
same,Population Tubulin-Different-Phenotype (%),[1]; [6],25%
same,Total Cell Count,[1]; [6],83
same,Population Apoptotic (%),[1]; [7],30%
same,Population Fragmented Nuclei (%),[1]; [7],15%
same,Population Healthy Nuclei (%),[1]; [7],73%
same,Population Hoechst High Intensity Objects (%),[1]; [7],11%
same,Population Membrane Permeable-Phenotype (%),[1]; [7],10%
same,Population Mitochondria Different-Phenotype (%),[1]; [7],13%
same,Population Mitotic Cells (%),[1]; [7],70%
same,Population Normal (%),[1]; [7],89%
same,Population Pyknosed Nuclei (%),[1]; [7],11%
same,Population Tubulin-Different-Phenotype (%),[1]; [7],10%
same,Total Cell Count,[1]; [7],100
same,Population Apoptotic (%),[1]; [8],100%
same,Population Fragmented Nuclei (%),[1]; [8],7%
same,Population Healthy Nuclei (%),[1]; [8],89%
same,Population Hoechst High Intensity Objects (%),[1]; [8],6%
same,Population Membrane Permeable-Phenotype (%),[1]; [8],6%
same,Population Mitochondria Different-Phenotype (%),[1]; [8],30%
same,Population Mitotic Cells (%),[1]; [8],0%
same,Population Normal (%),[1]; [8],93%
same,Population Pyknosed Nuclei (%),[1]; [8],3%
same,Population Tubulin-Different-Phenotype (%),[1]; [8],18%
same,Total Cell Count,[1]; [8],60
same,Population Apoptotic (%),[1]; [9],64%
same,Population Fragmented Nuclei (%),[1]; [9],15%
same,Population Healthy Nuclei (%),[1]; [9],77%
same,Population Hoechst High Intensity Objects (%),[1]; [9],5%
same,Population Membrane Permeable-Phenotype (%),[1]; [9],4%
same,Population Mitochondria Different-Phenotype (%),[1]; [9],20%
same,Population Mitotic Cells (%),[1]; [9],35%
same,Population Normal (%),[1]; [9],94%
same,Population Pyknosed Nuclei (%),[1]; [9],7%
same,Population Tubulin-Different-Phenotype (%),[1]; [9],14%
same,Total Cell Count,[1]; [9],206
same,Population Apoptotic (%),[1]; [10],0%
same,Population Fragmented Nuclei (%),[1]; [10],14%
same,Population Healthy Nuclei (%),[1]; [10],81%
same,Population Hoechst High Intensity Objects (%),[1]; [10],7%
same,Population Membrane Permeable-Phenotype (%),[1]; [10],7%
same,Population Mitochondria Different-Phenotype (%),[1]; [10],26%
same,Population Mitotic Cells (%),[1]; [10],100%
same,Population Normal (%),[1]; [10],92%
same,Population Pyknosed Nuclei (%),[1]; [10],3%
same,Population Tubulin-Different-Phenotype (%),[1]; [10],28%
same,Total Cell Count,[1]; [10],83
same,Population Apoptotic (%),[1]; [11],50%
same,Population Fragmented Nuclei (%),[1]; [11],16%
same,Population Healthy Nuclei (%),[1]; [11],75%
same,Population Hoechst High Intensity Objects (%),[1]; [11],7%
same,Population Membrane Permeable-Phenotype (%),[1]; [11],7%
same,Population Mitochondria Different-Phenotype (%),[1]; [11],31%
same,Population Mitotic Cells (%),[1]; [11],50%
same,Population Normal (%),[1]; [11],92%
same,Population Pyknosed Nuclei (%),[1]; [11],7%
same,Population Tubulin-Different-Phenotype (%),[1]; [11],13%
same,Total Cell Count,[1]; [11],117
same,Population Apoptotic (%),[1]; [12],71%
same,Population Fragmented Nuclei (%),[1]; [12],9%
same,Population Healthy Nuclei (%),[1]; [12],80%
same,Population Hoechst High Intensity Objects (%),[1]; [12],2%
same,Population Membrane Permeable-Phenotype (%),[1]; [12],10%
same,Population Mitochondria Different-Phenotype (%),[1]; [12],42%
same,Population Mitotic Cells (%),[1]; [12],28%
same,Population Normal (%),[1]; [12],97%
same,Population Pyknosed Nuclei (%),[1]; [12],9%
same,Population Tubulin-Different-Phenotype (%),[1]; [12],21%
same,Total Cell Count,[1]; [12],73
same,Population Apoptotic (%),[1]; [13],72%
same,Population Fragmented Nuclei (%),[1]; [13],33%
same,Population Healthy Nuclei (%),[1]; [13],47%
same,Population Hoechst High Intensity Objects (%),[1]; [13],9%
same,Population Membrane Permeable-Phenotype (%),[1]; [13],0%
same,Population Mitochondria Different-Phenotype (%),[1]; [13],34%
same,Population Mitotic Cells (%),[1]; [13],27%
same,Population Normal (%),[1]; [13],90%
same,Population Pyknosed Nuclei (%),[1]; [13],19%
same,Population Tubulin-Different-Phenotype (%),[1]; [13],7%
same,Total Cell Count,[1]; [13],213
same,Population Apoptotic (%),[1]; [14],90%
same,Population Fragmented Nuclei (%),[1]; [14],14%
same,Population Healthy Nuclei (%),[1]; [14],70%
same,Population Membrane Permeable-Phenotype (%),[1]; [14],20%
same,Population Mitochondria Different-Phenotype (%),[1]; [14],54%
same,Population Mitotic Cells (%),[1]; [14],9%
same,Population Pyknosed Nuclei (%),[1]; [14],14%
same,Population Tubulin-Different-Phenotype (%),[1]; [14],45%
same,Total Cell Count,[1]; [14],83
same,Growth Rate,"[2]; 0 h, replicate number 1, timepoint 0 hours",0
same,Growth Rate,"[2]; 12 h, replicate number 1, timepoint 12 hours",1
same,Growth Rate,"[2]; 18 h, replicate number 1, timepoint 18 hours",1
same,Growth Rate,"[2]; 24 h, replicate number 1, timepoint 24 hours",0

# — ChEMBL document CHEMBL4689842, “EUbOPEN Chemogenomics Library wave 1” (2021)
